In the library only some 3.1% were active in any assay of this set; here they are far more common.
SENP7 block: SENP7 protease inhibitors, primary screen, biochemical, luminescence, uHTS; actives 1.5% (n = 330,000); AID 434973, 2010; inhibition, % at 5 µM; recombinant SENP7, Z-RLRGG-aminoluciferin luminescence, 40 min; Sentrin-specific protease 7 (Homo sapiens), Q9BQF6;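 active = inhibition above about 50% at the single test dose, limit read from the data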;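 also: plate controls were DMSO with enzyme for no effect and no enzyme buffer wells for full effect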
Apaf1 inhib: inhibitors of human Apaf-1 apoptosome, primary screen, biochemical, DEVD-Rh110 fluorescence, uHTS | reconstituted apoptosome caspase-3 activity | actives 0.71% (n = 330,000) | inhibition, % at 20 µM | Apoptotic protease-activating factor 1 (Homo sapiens), O14727; active = inhibition of at least 40% at 20 µM;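 also: plate controls were DMSO wells for no effect and DEVD-CHO caspase inhibitor wells for full effect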
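Material: reconstituted apoptosome with Apaf-1, cytochrome c, caspase-9, procaspase-3, dATP. Technique: Rh110 fluorescence intensity. Buffer or medium: pH 7.5 Hepes buffer with CHAPS, BSA, DTT. Times: 30 min plus 50 min, RT.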
SENP8 block-1: human SENP8 protease inhibitors, primary screen, biochemical, fluorescence, Nedd8 protein substrate, uHTS; actives 0.64% (n = 360,000); inhibition, % at 20 µM; recombinant SENP8; Sentrin-specific protease 8 (Homo sapiens), Q96LD8; in the data active = inhibition mostly above about 40%, no sharp cut-off; inactive = mostly below about 27%
UBC13 inh: UBC13 polyubiquitin chain formation inhibitors, primary screen, biochemical, TR-FRET, uHTS; AID 485273, 2010; actives 0.47% (n = 330,000); inhibition, % at 20 µM; Ubiquitin-conjugating enzyme E2 N (Homo sapiens), P61088; in the data active = inhibition above about 45%, passing the limit was not always enough
SENP8 block-2: SENP8 protease inhibitors, primary screen, biochemical, luminescence; inhibition, % at 10 µM; purified SENP8, Z-RLRGG-aminoluciferin cleavage; AID 2540, 2010; Sentrin-specific protease 8 (Homo sapiens), Q96LD8; actives 1.2% (n = 330,000); in the data active = inhibition above about 50%
SENP6 inh: SENP6 protease inhibitors, primary screen, biochemical, luminescence, uHTS | Sentrin-specific protease 6 (Homo sapiens), Q9GZR1 | Recombinant SENP6 catalytic domain, aminoluciferin luminescence | inhibition, % at 10 µM | actives 1.8% (n = 330,000) | AID 2599, 2010;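 active = inhibition above about 50% at the single tested dose, limit read from the data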;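 also: plate controls were DMSO wells with enzyme for no effect and DMSO wells lacking enzyme for full effect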
Target sequence (Q9GZR1 628-1112 limits assumed): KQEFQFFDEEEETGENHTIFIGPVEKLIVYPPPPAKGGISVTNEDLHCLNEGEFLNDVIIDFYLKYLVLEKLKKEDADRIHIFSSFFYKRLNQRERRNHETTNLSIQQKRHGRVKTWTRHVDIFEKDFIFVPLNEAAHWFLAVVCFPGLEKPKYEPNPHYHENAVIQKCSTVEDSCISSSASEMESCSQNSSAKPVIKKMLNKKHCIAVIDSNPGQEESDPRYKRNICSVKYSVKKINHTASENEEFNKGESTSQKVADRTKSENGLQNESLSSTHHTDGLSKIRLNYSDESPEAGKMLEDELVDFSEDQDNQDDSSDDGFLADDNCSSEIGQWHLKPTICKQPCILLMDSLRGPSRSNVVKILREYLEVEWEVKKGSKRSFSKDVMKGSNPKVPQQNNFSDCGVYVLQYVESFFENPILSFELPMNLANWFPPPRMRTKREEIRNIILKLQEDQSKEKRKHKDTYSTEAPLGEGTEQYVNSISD
SENP8 conf: SENP8 protease inhibitors, retest, confirmation, biochemical, luminescence, single concentration | actives 40% (n = 6,200) | Recombinant SENP8, Z-RLRGG-aminoluciferin luminescence, 60 min | shares compounds with SENP7 block | inhibition, % at 12.5 µM;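 active = mean inhibition across replicates above about 50%, limit read from the data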
SENP6 conf: SENP6 protease inhibitors, confirmation, biochemical, luminescence, single concentration. shares compounds with SENP7 block. recombinant SENP6, Z-RLRGG-aminoluciferin luminescence. inhibition, % at 12.5 µM. actives 58% (n = 6,200). AID 488915, 2010
SENP7 confirm: SENP7 protease inhibitors, retest, confirmation, biochemical, luminescence, single concentration; shares compounds with SENP7 block; recombinant SENP7, Z-RLRGG-aminoluciferin luminescence, 40 min; inhibition, % at 12.5 µM; actives 69% (n = 6,200)
Casp3 SENP sel: caspase-3 protease inhibitors, confirmation, selectivity assay for SENP inhibitor project, biochemical, single concentration; shares compounds with SENP7 block; purified caspase-3, Z-DEVD-aminoluciferin luminescence, 60 min; inhibition, % at 12.5 µM; actives 60% (n = 6,200);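 active = mean inhibition above about 50%, limit read from the data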;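 also: plate controls were enzyme with DMSO for no effect and wells without caspase-3 for full effect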
Target sequence (P42574 28-227 limits assumed): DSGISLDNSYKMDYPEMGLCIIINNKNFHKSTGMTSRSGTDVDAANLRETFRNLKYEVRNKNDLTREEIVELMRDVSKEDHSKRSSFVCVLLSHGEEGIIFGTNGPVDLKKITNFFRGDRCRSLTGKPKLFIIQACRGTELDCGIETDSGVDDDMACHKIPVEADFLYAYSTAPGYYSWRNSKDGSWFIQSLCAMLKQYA
SENP luc ctr: counter-screen for SENP inhibitors: luminescence interference. shares compounds with SENP7 block. Pre-incubated SENP8/Z-RLRGG-aminoluciferin, luciferase luminescence interference. inhibition, % at 12.5 µM. actives 39% (n = 6,200). AID 488919;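 active = mean inhibition above about 50% when retested at one dose, limit read from the data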;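 also: plate controls were DMSO wells with completed reaction for no effect and substrate without enzyme for full effect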
Numbers without * were called inactive; . = no result shown.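 The calls were made as follows, unless noted: active = mean inhibition above about 50% in the one-dose retest (limit read from the data); inactive = the rest.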

SMILES | SENP7 block | Apaf1 inhib | SENP8 block-1 | UBC13 inh | SENP8 block-2 | SENP6 inh | others
CCc1nc2ccc(C(=O)NCCCN3CCCC3=O)cn2c1N(C)C(=O)c1cccc(OC)c1 | . | . | -3 | . | . | .
OCCN1CCN(c2ncnc3c2ncn3[C@H]2CN(Cc3ccncc3)C[C@@H](CO)O2)CC1 | . | . | 8 | . | . | .
C/C(O)=C(/C#N)c1nc2ccccc2[nH]1 | 0 | -7 | 8 | 0 | 0 | -17
O=C(c1ccco1)c1coc2c1cc(O)c1ccccc12 | 20 | 4 | 21 | 0 | -5 | 60* | SENP8 conf=-14;SENP6 conf=7;SENP7 confirm=-1;Casp3 SENP sel=1;SENP luc ctr=-3
Nc1cccc2c(O)cccc12 | 23 | -10 | -391 | -43 | 30 | 68* | SENP8 conf=8;SENP6 conf=24;SENP7 confirm=10;Casp3 SENP sel=9;SENP luc ctr=1
CC(CC(=O)Nc1ccc2c(c1)c(=O)n(C)n2-c1cccs1)c1ccccc1 (stereo not drawn) | . | . | -77 | . | . | .
Cc1nc(-c2noc(-c3ccccc3Cl)n2)c(C(F)(F)F)o1 | 65* | -3 | 20 | 4 | 70* | 78* | SENP8 conf=24;SENP6 conf=57*;SENP7 confirm=78*;Casp3 SENP sel=70*;SENP luc ctr=40
Cn1nc(C(=O)OCC(=O)NCc2ccc(Cl)cc2Cl)c2ccccc2c1=O | . | . | 13 | . | . | .
C(/C=C/c1ccccn1)=C\c1ccccc1 | 88* | 1 | -402 | 2 | 80* | 87* | SENP8 conf=25;SENP6 conf=66*;SENP7 confirm=90*;Casp3 SENP sel=66*;SENP luc ctr=52*
O=C(NCc1ccc2c(c1)OCO2)Nc1cccc(Cl)c1 | 10 | -45 | 0 | 2 | 7 | 20
O=C(Nc1ccccn1)c1ccc2c(c1)S(=O)(=O)c1ccccc1C2=O | -9 | 2 | 21 | 3 | -3 | 5
CCCCNc1nc(N)nc(-c2cc(Cl)ccc2O)n1 | 54* | 15 | -432 | 32 | 41 | 70* | SENP8 conf=-10;SENP6 conf=56*;SENP7 confirm=86*;Casp3 SENP sel=26;SENP luc ctr=6
COc1cc2sc(NC(=O)c3ccco3)nc2cc1Cl | 3 | -3 | -295 | 1 | 18 | -31
CC(C)N1CCC1(C)C(=O)Nc1nc2ccccc2[nH]1 (stereo not drawn) | . | . | 11 | . | . | .
Cc1cccc(C(=O)N2CCC(C)(C(=O)NS(=O)(=O)C3CC3)C2)c1C (stereo not drawn) | . | . | 39 | . | . | .
CCc1nc2ccc(C(=O)NCCCN3CCCC3=O)cn2c1N(C)C(=O)Nc1ccccc1OC | . | . | -11 | . | . | .
CSc1ccc(/C=C/C(=O)Nc2ccccc2)cc1 | 101* | -1 | -88 | 0 | 95* | 85* | SENP8 conf=69*;SENP6 conf=98*;SENP7 confirm=102*;Casp3 SENP sel=97*;SENP luc ctr=7
c1ccc(C2=NNC(c3ccccn3)=NN2)nc1 | 30 | -2 | 25 | -42 | 74* | 78* | SENP8 conf=3;SENP6 conf=89*;SENP7 confirm=100*;Casp3 SENP sel=96*;SENP luc ctr=75*
Cc1ccc2nc(-c3ccc(NC(=O)COCC(=O)O)cc3)sc2c1 | 63* | 0 | -444 | -15 | 82* | 79* | SENP8 conf=90*;SENP6 conf=90*;SENP7 confirm=99*;Casp3 SENP sel=82*;SENP luc ctr=87*
COC(=O)c1ccc(CC(=O)c2nc3ccccc3s2)cc1 | 4 | 0 | 30 | 3 | 79* | 92* | SENP8 conf=6;SENP6 conf=17;SENP7 confirm=16;Casp3 SENP sel=4;SENP luc ctr=1
COC(=O)c1ccsc1NC(=O)CCc1ccccc1 | 87* | 6 | 2 | -4 | 87* | 88* | SENP8 conf=90*;SENP6 conf=91*;SENP7 confirm=100*;Casp3 SENP sel=91*;SENP luc ctr=66*
O=C(N/N=C/c1cccc(O)c1)N/N=C/c1cccc(O)c1 | -7 | 16 | -1 | 1 | -9 | 5
CCc1cccc(NC(=O)C2CCCN2S(=O)(=O)c2ccccc2C(F)(F)F)c1 (stereo not drawn) | -9 | 17 | 6 | 4 | 3 | 0
CCOc1ccc(-c2cn3ccccc3n2)cc1 | 72* | 7 | -410 | 0 | 66* | 49 | SENP8 conf=86*;SENP6 conf=85*;SENP7 confirm=96*;Casp3 SENP sel=90*;SENP luc ctr=84*
CCOC(=O)c1cnc2c(-c3ccccc3)cnn2c1N | 72* | 6 | -293 | 8 | 6 | -46 | SENP8 conf=12;SENP6 conf=19;SENP7 confirm=10;Casp3 SENP sel=13;SENP luc ctr=1
SMILES | SENP7 block | Apaf1 inhib | SENP8 block-1 | UBC13 inh | SENP8 block-2 | SENP6 inh | others
CC[C@H](C)[C@@H](CNC)NC[C@@H](Cc1ccc(O)cc1)NCC(C)(C)C | -10 | -5 | 13 | 3 | 7 | -4
COc1ccc(-c2nc3c(Br)c(N)c(Br)cc3o2)cc1 | 80* | -5 | -56 | 13 | 4 | 4 | SENP8 conf=-8;SENP6 conf=-12;SENP7 confirm=12;Casp3 SENP sel=38;SENP luc ctr=-11
Fc1ccccc1/C=N/Nc1nc2ccccc2o1 | 70* | 12 | -104 | -1 | -3 | 14 | SENP8 conf=-3;SENP6 conf=7;SENP7 confirm=16;Casp3 SENP sel=21;SENP luc ctr=8
COC(=O)c1ccc(-c2nc3cc(Cl)c(N)cc3s2)cc1 | 97* | 12 | -409 | -12 | 28 | 63* | SENP8 conf=-18;SENP6 conf=-4;SENP7 confirm=18;Casp3 SENP sel=38;SENP luc ctr=-5
COc1cc(CN2C[C@@H](CO)O[C@@H](n3cnc4c(NC5CCCC5)ncnc43)C2)cc(OC)c1OC | . | . | 22 | . | . | .
CSCc1cc(C(=O)NCCN2CCOCC2)c(N)s1 | . | . | 9 | . | . | .
CC(=O)Nc1ccc(N/C=C/C(=O)c2ccccc2)cc1 | 55* | -8 | -72 | 2 | 50* | 70* | SENP8 conf=45;SENP6 conf=66*;SENP7 confirm=90*;Casp3 SENP sel=78*;SENP luc ctr=31
O=C(Nc1ccc(F)c(Cl)c1)c1ccccc1 | 83* | -1 | -2 | 1 | 77* | 78* | SENP8 conf=84*;SENP6 conf=82*;SENP7 confirm=95*;Casp3 SENP sel=78*;SENP luc ctr=54*
CC(C)(CNC(=O)c1cccs1)CNC(=O)c1cccs1 | 84* | -6 | -5 | -3 | -13 | -3 | SENP8 conf=11;SENP6 conf=10;SENP7 confirm=7;Casp3 SENP sel=3;SENP luc ctr=5
Cc1ccnc(NC(=O)Nc2ccc3c(c2)OCO3)c1 | 70* | -16 | 7 | 4 | -9 | 36 | SENP8 conf=9;SENP6 conf=10;SENP7 confirm=12;Casp3 SENP sel=14;SENP luc ctr=-4
c1ccc(-c2ncc(-c3ccn[nH]3)s2)cc1 | 91* | 6 | -387 | 10 | 83* | 91* | SENP8 conf=84*;SENP6 conf=85*;SENP7 confirm=98*;Casp3 SENP sel=87*;SENP luc ctr=59*
CSc1ncccc1C(=O)OCc1ccc([N+](=O)[O-])cc1 | 9 | -15 | 10 | -12 | -8 | -1
